# ARNT TACC3 PPI = ARNT/TACC3 interaction disruption | Q9Y6A5 | AlphaScreen His-ARNT PAS-B/GST-TACC3 binding, luminescence; TACC3 fragment carries E629A point mutation | inhibition, % at 9.99 µM | 0.66% of 390,000 active;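 active = mean inhibition of replicates at least 50% and at least half of replicates each reaching 50%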;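 note: 0% = complete ARNT plus TACC3 wells and 100% = ARNT alone without TACC3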
# CAL PDZ FP-1 = human CAL PDZ-peptide interaction inhibition | Q9HD26 | purified CAL PDZ, TMR-peptide fluorescence polarization, 1 h | inhibition, % at 20 µM | 0.02% of 330,000 active;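 active = highest replicate inhibition of at least 40%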;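 note: plate controls were DMSO neutral control wells for no effect and unlabeled competitor peptide control wells for full effect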
#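 Material – purified CerCALP PDZ construct · Detection – FP readout, S and P plane fluorescence · Measure – percent inhibition from loss of millipolarization · Controls – unlabelled peptide for full inhibition, DMSO wells as neutral · Probe or stimulus – TMR-labelled reporter peptide T*-PRC34 bound in PDZ groove · Times – 1 h at RT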
# CAL PDZ FP-2 = inhibitors of human CAL PDZ peptide binding. 0.92% of 300,000 active. inhibition, % at 24.9 µM. Q9HD26. purified CAL PDZ, TMR-peptide fluorescence polarization, 1 h;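 active = mean inhibition of at least 30% with at least half of replicates also reaching 30%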;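 note: 0% = DMSO neutral control and 100% = excess unlabeled competitor peptide PRC23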
# * hit, by the source's call; nt = not tested or not shown; + = active, no number; ! = repeats disagree. An excerpt weighted towards active compounds, which were near 1.2% of everything screened.
SMILES,ARNT TACC3 PPI,CAL PDZ FP-1,CAL PDZ FP-2
CCSc1nccc(-c2nn(-c3ccc(C)cc3)ccc2=O)n1,23.9,-3.0,-3.6
C[C@@H]1CN([C@@H](C)CO)C(=O)Cc2cc(NC(=O)Nc3cccc4ccccc34)ccc2O[C@H]1CN(C)C(=O)NC1CCCCC1,-1.7,nt,nt
COc1ccc(S(=O)(=O)N[C@H]2CC[C@@H](CCNC(=O)Cc3ccccn3)O[C@@H]2CO)cc1,0.1,nt,nt
CCCCCN1CC(=O)N2[C@@H](Cc3c([nH]c4ccccc34)C2(C)C)C1=O,-17.0,-0.7,-0.6
CO[C@H]1CN(C)C(=O)c2ccc(NC(C)=O)cc2OC[C@H](C)N(C(=O)C2CCC2)C[C@H]1C,-0.6,nt,nt
CCC(=O)N(C)C[C@@H]1Oc2cc(C3=CCCC3)ccc2S(=O)(=O)N([C@@H](C)CO)C[C@@H]1C,25.5,nt,nt
NC(=NC(=O)c1ccccc1)N1CCN(C(c2ccccc2)c2ccccc2)CC1,-3.0,0.3,89.4*
C[C@@H]1CN([C@H](C)CO)C(=O)c2cc(NC(=O)Nc3ccc(F)cc3)ccc2O[C@@H](C)CCCCO[C@H]1CN(C)C(=O)C1CCCCC1,-1.7,nt,nt
CC(=O)NCCc1nc2ccccc2[nH]1,-5.2,-1.1,nt
O/N=C/c1ccc2cccc(O)c2n1,57.2*,-2.1,-2.1
COc1ccc(-c2ccc([C@H]3[C@H](CO)N4CCCCN(C(=O)NC(C)C)C[C@@H]34)cc2)cc1,-0.1,nt,nt
CCC(=O)N(C)C[C@@H]1Oc2cc(C#Cc3ccccn3)ccc2S(=O)(=O)N([C@@H](C)CO)C[C@@H]1C,0.9,nt,nt
O=C(NCc1ccccc1Cl)C1CCN(S(=O)(=O)N2CCC3(CC2)OCCO3)CC1,2.3,-0.9,-1.5
NC(=O)NC(=O)COC(=O)c1sc2ccccc2c1Cl,-15.6,-0.8,-4.5
C[C@@H]1CN([C@H](C)CO)C(=O)Cc2cc(NS(=O)(=O)c3cn(C)cn3)ccc2O[C@@H]1CN(C)S(=O)(=O)c1ccc(Cl)cc1,6.3,nt,nt
O=C(C[C@@H]1CC[C@H]2[C@@H](COC[C@H](O)CN2Cc2cccc(C(F)(F)F)c2)O1)NCc1ccccc1,8.3,nt,nt
O=C(NNc1ccccn1)C(=O)NNS(=O)(=O)c1ccc(F)cc1,62.8*,-2.2,-0.9
CC(C)=C(NC(=O)c1ccccc1)C(=O)NCCc1nc2ccccc2[nH]1,1.3,-0.3,37.6*
Cc1c(CC(=O)N[C@@H](C)C(=O)O)c(=O)oc2c(C)c3occ(-c4ccccc4)c3cc12,75.7*,-6.8,-10.7
CN(C(=O)COC(=O)c1ccc(Cl)cc1N)C1CCCCC1,1.6,-0.1,33.8*
O=C1CN(C(=O)COc2c(F)c(F)cc(F)c2F)c2ccccc2N1,0.0,-3.3,-3.1
CC(C)NC(=O)Nc1ccc2c(c1)C(=O)N(C)[C@@H]1CC[C@@H](CC(=O)NCC(F)(F)F)O[C@@H]1CO2,-1.4,nt,nt
COc1cc(/C=N/n2c(-c3cc(C)[nH]n3)n[nH]c2=S)cc(OC)c1OC,5.3,-1.9,33.7*
O=C(Nc1ccc(F)cc1)C1CC2CCC1C2 (stereo not drawn),4.9,-0.3,nt
COc1ccc(C2=Nn3c(nnc3-c3ccccc3OC)SC2)cc1OC,17.6,-5.1,-8.5
SMILES,ARNT TACC3 PPI,CAL PDZ FP-1,CAL PDZ FP-2
CCOc1ccc(-n2cnnn2)cc1S(=O)(=O)NCCc1ccc(OC)c(OC)c1,-5.8,0.8,-1.3
CCOc1ccc2[nH]c3c(NCCOC)ncnc3c2c1,4.1,-0.2,11.9
COc1ccccc1-n1cc(-c2ccc([N+](=O)[O-])cc2)[nH]c1=S,-8.5,0.8,62.7*
COc1cc(-c2nnc(NC(=O)CS(=O)(=O)c3ccc(F)cc3)o2)cc(OC)c1OC,53.7*,-2.1,-2.2
COc1cc(/C=N/N=C2/NC(=O)C(CC(=O)O)S2)ccc1OCc1ccc(Cl)cc1 (stereo not drawn),-4.2,-3.3,-3.8
Cc1c(NC(=O)CSc2ccccc2C(=O)Nc2cccnc2)c(=O)n(-c2ccccc2)n1C,-3.0,-2.1,83.1*
Cc1ccc(S(=O)(=O)/N=C2\C=C(Nc3cccc(C(=O)O)c3)C(=O)c3ccccc32)cc1,nt,-4.0,-3.4
CN(C)S(=O)(=O)c1ccc(C(=O)N2CCN(S(=O)(=O)c3ccc4c(c3)OCCO4)CC2)cc1,-0.2,-2.1,0.4
COCC(=O)N(C)C[C@@H]1Oc2cc(-c3ccccc3F)ccc2S(=O)(=O)N([C@@H](C)CO)C[C@H]1C,-6.6,nt,nt
CCOc1ncccc1C(=O)OCC(=O)Nc1nnc(-c2ccccc2)o1,53.7*,0.0,nt
O=C1CC(c2ccc(O)cc2)Oc2ccccc21 (stereo not drawn),-2.6,-3.3,7.4
CN1CCN(C(=O)C[C@@H]2C[C@H]3c4cc(NC(=O)C5CCC5)ccc4O[C@H]3[C@@H](CO)O2)CC1,1.3,nt,nt
COc1cccc(-c2ccc3c(c2)[C@H]2[C@H](CCN2C(=O)NC2CCCC2)[C@H](CO)N3C)c1,+,nt,nt
COc1ccc(C(=O)CCS(=O)(=O)c2ccc(C)cc2)cc1OC,-2.1,-1.2,-2.6
COc1cccc(/C=N/NC(=O)N/N=C/c2cccc(OC)c2O)c1O,12.6,-1.4,-6.5
CCCCC(=O)NC(c1ccc(C(C)C)cc1)c1ccc2cccnc2c1O (stereo not drawn),-12.5,-0.8,-1.6
C=CCOc1ccc(C(=O)/C=C2/C(=O)Nc3ccccc32)cc1,-6.1,0.8,-6.3
CC(=O)Nc1ccc(S(=O)(=O)Nc2nc3ccccc3nc2Nc2cccc(O)c2)cc1,-9.0,-1.8,-3.0
C[C@@H]1CN([C@@H](C)CO)C(=O)CCCn2cc(nn2)CO[C@H]1CN(C)Cc1ccc2c(c1)OCCN2C,-6.9,nt,nt
C=CCN(c1ccccc1OC)S(=O)(=O)c1cccc(C(=O)Nc2nnc(C3CC3)s2)c1,2.0,-0.5,40.4*
CCNc1nc(C(=O)O)nc(N2CCOCC2)n1,79.3*,-1.2,-2.0
C[C@H](CO)N1C[C@H](C)[C@@H](CN(C)S(=O)(=O)c2ccc(F)cc2)Oc2c(NC(=O)C3CC3)cccc2C1=O,-9.1,nt,nt
CC(=O)NC(c1ccc(C)cc1)c1cc(Cl)c2cccnc2c1O (stereo not drawn),5.5,-18.4,-4.4
O=C(CCS(=O)(=O)c1ccccc1)Nc1nc(-c2ccccn2)cs1,65.4*,-0.8,0.7
COc1cccc(-c2nnc(NC(=O)CCS(=O)(=O)c3ccc(C)cc3)o2)c1,9.8,-2.4,-5.8
SMILES,ARNT TACC3 PPI,CAL PDZ FP-1,CAL PDZ FP-2
C[C@@H]1CN([C@H](C)CO)C(=O)Cc2cc(NS(=O)(=O)c3ccccc3)ccc2O[C@H]1CN(C)S(=O)(=O)c1cccs1,-5.3,nt,nt
O=S(=O)(N[C@H]1CC[C@H](CCn2cc(-c3cccc(F)c3)nn2)O[C@@H]1CO)c1ccc(F)cc1,-1.3,nt,nt
Cc1nnc2sc(SCC(=O)Nc3ccc(Cl)cc3)nn2c1=O,42.6*,14.7,37.5*
Cc1ccc(S(=O)(=O)N(C)C[C@@H]2Oc3ccc(NC(=O)CCC(F)(F)F)cc3CC(=O)N([C@@H](C)CO)C[C@H]2C)cc1,-0.9,nt,nt
COC(=O)CCC(=O)OC1(C)C(=O)C=C2C=C(C3CC3)N(CCCOC(C)C)C=C2C1=O (stereo not drawn),74.6*,-1.4,0.2
CCOc1cccc(/C=N/NC(=O)c2cccnc2)c1O,55.6*,-2.4,-3.8
CCCn1c(=O)c2c(nc3n2CCCN3Cc2ccccc2)n(C)c1=O,49.2*,0.3,-2.8
COc1ccc(S(=O)(=O)Nc2nccs2)cc1OC,-6.2,-6.6,53.3*

# Compound activity deposited in PubChem by Broad Institute.
